Assay results from ChEMBL document CHEMBL1944570, “Discovery of 4''-ether linked azithromycin-quinolone hybrid series: influence of the central linker on the antibacterial activity” (ACS Med Chem Lett, 2011).
In brackets after ≈: the same amount, converted by molar mass.

How the values were obtained:
[1] = system: Staphylococcus aureus; experiment: Antibacterial activity against ciprofloxacin-resistant Staphylococcus aureus by agar microdilution method; assay type: functional
How it was run: (§1)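 MIC by agar microdilution following NCCLS standards; strains drawn from the PLIVA Research Institute culture collection. MIC reported in μg/mL.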

[2] = system: Staphylococcus aureus; experiment: Antibacterial activity against erythromycin-susceptible Staphylococcus aureus by agar microdilution method; assay type: functional
How it was run: (§2)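 Agar microdilution MIC per NCCLS standards against strains from the Pliva Research Institute culture collection; values in µg/mL. Panel included erythromycin-susceptible strains and strains with inducible or constitutive MLS resistance.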

[3] = system: Staphylococcus aureus; experiment: Antibacterial activity against Staphylococcus aureus with inducible resistance to MLS by agar microdilution method; assay type: functional; how it was run: as §1
[4] = system: Staphylococcus aureus; experiment: Antibacterial activity against constitutive MLS resistant Staphylococcus aureus by agar microdilution method; assay type: functional; how it was run: as §1
[5] = system: Staphylococcus aureus; experiment: Antibacterial activity against efflux mediated macrolide resistant Staphylococcus aureus by agar microdilution method; assay type: functional; how it was run: as §1
[6] = system: Streptococcus pneumoniae; experiment: Antibacterial activity against erythromycin-susceptible Streptococcus pneumoniae by agar microdilution method; assay type: functional; how it was run: as §1
[7] = system: Streptococcus pneumoniae; experiment: Antibacterial activity against constitutive MLS resistant Streptococcus pneumoniae by agar microdilution method; assay type: functional; how it was run: as §1
[8] = system: Streptococcus pneumoniae; experiment: Antibacterial activity against efflux mediated macrolide resistant Streptococcus pneumoniae by agar microdilution method; assay type: functional; how it was run: as §1
[9] = system: Streptococcus pyogenes; experiment: Antibacterial activity against erythromycin-susceptible Streptococcus pyogenes by agar microdilution method; assay type: functional; how it was run: as §1
[10] = system: Streptococcus pyogenes; experiment: Antibacterial activity against Streptococcus pyogenes with inducible resistance to MLS by agar microdilution method; assay type: functional; how it was run: as §1
[11] = system: Streptococcus pyogenes; experiment: Antibacterial activity against constitutive MLS resistant Streptococcus pyogenes by agar microdilution method; assay type: functional; how it was run: as §1
[12] = system: Streptococcus pyogenes; experiment: Antibacterial activity against efflux mediated macrolide resistant Streptococcus pyogenes by agar microdilution method; assay type: functional; how it was run: as §1
[13] = system: Haemophilus influenzae; experiment: Antibacterial activity against Haemophilus influenzae B0529 by agar microdilution method; assay type: functional; how it was run: as §2
[14] = system: Moraxella catarrhalis; experiment: Antibacterial activity against Moraxella catarrhalis by agar microdilution method; assay type: functional; how it was run: as §2
[15] = Inhibition of protein synthesis using Escherichia coli S30 extracts preincubated for 10 mins measured after 50 mins by luciferase reporter gene assay; assay type: functional
[16] = Inhibition of Escherichia coli DNA gyrase-mediated supercoiling of relaxed pBR322 DNA
[17] = Inhibition of Escherichia coli topoisomerase 4-mediated relaxation of supercoiled pBR322 DNA

Row | Structure (SMILES) | MIC [1] [µg/mL] | MIC [2] [µg/mL] | MIC [3] [µg/mL] | MIC [4] [µg/mL] | MIC [5] [µg/mL] | MIC [6] [µg/mL] | MIC [7] [µg/mL] | MIC [8] [µg/mL] | MIC [9] [µg/mL] | MIC [10] [µg/mL] | MIC [11] [µg/mL] | MIC [12] [µg/mL] | MIC [13] [µg/mL] | MIC [14] [µg/mL] | IC50 [15] [µM] | IC50 [16] [µM] | IC50 [17] [µM]
1 | CC[C@H]1OC(=O)[C@H](C)[C@@H](O[C@H]2C[C@@](C)(OC)[C@@H](OCCNCCNc3cc4c(cc3F)c(=O)c(C(=O)O)cn4C3CC3)[C@H](C)O2)[C@H](C)[C@@H](O[C@@H]2O[C@H](C)C[C@H](N(C)C)[C@H]2O)[C@](C)(O)C[C@@H](C)CN(C)[C@H](C)[C@H]2OC(=O)O[C@@]21C | ≥ 64 | 4 (≈ 3.62 µM) | 64 (≈ 57.8 µM) | > 64 | 4 (≈ 3.62 µM) | ≤ 0.125 | 64 (≈ 57.8 µM) | 0.25 (≈ 0.226 µM) | ≤ 0.125 | 0.25 (≈ 0.226 µM) | 8 (≈ 7.23 µM) | 4 (≈ 3.62 µM) | 4 (≈ 3.62 µM) | 0.5 (≈ 0.452 µM) | – | – | –
2 | CC[C@H]1OC(=O)[C@H](C)[C@@H](O[C@H]2C[C@@](C)(OC)[C@@H](OCCNCCOCCNc3cc4c(=O)c(C(=O)O)cn(C5CC5)c4cc3Cl)[C@H](C)O2)[C@H](C)[C@@H](O[C@@H]2O[C@H](C)C[C@H](N(C)C)[C@H]2O)[C@](C)(O)C[C@@H](C)CN(C)[C@H](C)[C@H]2OC(=O)O[C@@]21C | 32 (≈ 27.4 µM) | ≤ 0.125 | 0.25 (≈ 0.214 µM) | 32 (≈ 27.4 µM) | 0.25 (≈ 0.214 µM) | ≤ 0.125 | – | – | ≤ 0.125 | – | 0.5 (≈ 0.429 µM) | – | 0.5 (≈ 0.429 µM) | ≤ 0.125 | 0.28 | 70 | 60
3 | CC[C@H]1OC(=O)[C@H](C)[C@@H](O[C@H]2C[C@@](C)(OC)[C@@H](OCCN3CCN(c4ccc5c(c4)c(=O)c(C(=O)O)cn5CC)CC3)[C@H](C)O2)[C@H](C)[C@@H](O[C@@H]2O[C@H](C)C[C@H](N(C)C)[C@H]2O)[C@](C)(O)C[C@@H](C)CN(C)[C@H](C)[C@@H](O)[C@]1(C)O | ≥ 64 | 2 (≈ 1.86 µM) | 64 (≈ 59.5 µM) | 64 (≈ 59.5 µM) | 4 (≈ 3.72 µM) | ≤ 0.125 | 64 (≈ 59.5 µM) | – | ≤ 0.125 | 0.25 (≈ 0.232 µM) | 64 (≈ 59.5 µM) | 0.5 (≈ 0.465 µM) | 8 (≈ 7.43 µM) | 4 (≈ 3.72 µM) | – | – | –
4 | CC[C@H]1OC(=O)[C@H](C)[C@@H](O[C@H]2C[C@@](C)(OC)[C@@H](OCCNCCNc3cc4c(=O)c(C(=O)O)cn(C5CC5)c4cc3Cl)[C@H](C)O2)[C@H](C)[C@@H](O[C@@H]2O[C@H](C)C[C@H](N(C)C)[C@H]2O)[C@](C)(O)C[C@@H](C)CN(C)[C@H](C)[C@@H](O)[C@]1(C)O | ≥ 64 | 4 (≈ 3.65 µM) | 64 (≈ 58.4 µM) | > 64 | 8 (≈ 7.29 µM) | ≤ 0.125 | 64 (≈ 58.4 µM) | 0.25 (≈ 0.228 µM) | ≤ 0.125 | 1 (≈ 0.912 µM) | 16 (≈ 14.6 µM) | 8 (≈ 7.29 µM) | 2 (≈ 1.82 µM) | 0.5 (≈ 0.456 µM) | – | – | –
5 | CC[C@H]1OC(=O)[C@H](C)[C@@H](O[C@H]2C[C@@](C)(OC)[C@@H](OCCCC(=O)NCCNc3cc4c(=O)c(C(=O)O)cn(C5CC5)c4cc3Cl)[C@H](C)O2)[C@H](C)[C@@H](O[C@@H]2O[C@H](C)C[C@H](N(C)C)[C@H]2O)[C@](C)(O)C[C@@H](C)CN(C)[C@H](C)[C@@H](O)[C@]1(C)O | ≥ 64 | 4 (≈ 3.51 µM) | 32 (≈ 28.1 µM) | 64 (≈ 56.2 µM) | 4 (≈ 3.51 µM) | 0.5 (≈ 0.439 µM) | 0.5 (≈ 0.439 µM) | ≤ 0.125 | ≤ 0.125 | 0.25 (≈ 0.22 µM) | 2 (≈ 1.76 µM) | 2 (≈ 1.76 µM) | 8 (≈ 7.02 µM) | 4 (≈ 3.51 µM) | – | – | –
6 | CC[C@H]1OC(=O)[C@H](C)[C@@H](O[C@H]2C[C@@](C)(OC)[C@@H](OCCCC(=O)NCCNc3cc4c(cc3F)c(=O)c(C(=O)O)cn4C3CC3)[C@H](C)O2)[C@H](C)[C@@H](O[C@@H]2O[C@H](C)C[C@H](N(C)C)[C@H]2O)[C@](C)(O)C[C@@H](C)CN(C)[C@H](C)[C@@H](O)[C@]1(C)O | ≥ 64 | 8 (≈ 7.13 µM) | 8 (≈ 7.13 µM) | 64 (≈ 57 µM) | 16 (≈ 14.3 µM) | 1 (≈ 0.891 µM) | 1 (≈ 0.891 µM) | 4 (≈ 3.56 µM) | 1 (≈ 0.891 µM) | 1 (≈ 0.891 µM) | 16 (≈ 14.3 µM) | 16 (≈ 14.3 µM) | 8 (≈ 7.13 µM) | 2 (≈ 1.78 µM) | – | – | –
7 | CC[C@H]1OC(=O)[C@H](C)[C@@H](O[C@H]2C[C@@](C)(OC)[C@@H](OCCCC(=O)NCCOCCNc3cc4c(cc3F)c(=O)c(C(=O)O)cn4C3CC3)[C@H](C)O2)[C@H](C)[C@@H](O[C@@H]2O[C@H](C)C[C@H](N(C)C)[C@H]2O)[C@](C)(O)C[C@@H](C)CN(C)[C@H](C)[C@@H](O)[C@]1(C)O | ≥ 64 | 16 (≈ 13.7 µM) | 64 (≈ 54.9 µM) | 64 (≈ 54.9 µM) | 32 (≈ 27.4 µM) | 0.5 (≈ 0.429 µM) | 8 (≈ 6.86 µM) | 0.25 (≈ 0.214 µM) | 0.25 (≈ 0.214 µM) | 0.25 (≈ 0.214 µM) | 4 (≈ 3.43 µM) | 2 (≈ 1.71 µM) | 16 (≈ 13.7 µM) | 8 (≈ 6.86 µM) | – | – | –
8 | CC[C@H]1OC(=O)[C@H](C)[C@@H](O[C@H]2C[C@@](C)(OC)[C@@H](OCCCC(=O)NCCOCCNc3cc4c(=O)c(C(=O)O)cn(C5CC5)c4cc3Cl)[C@H](C)O2)[C@H](C)[C@@H](O[C@@H]2O[C@H](C)C[C@H](N(C)C)[C@H]2O)[C@](C)(O)C[C@@H](C)CN(C)[C@H](C)[C@@H](O)[C@]1(C)O | ≥ 64 | 2 (≈ 1.69 µM) | 64 (≈ 54.1 µM) | 64 (≈ 54.1 µM) | 8 (≈ 6.76 µM) | ≤ 0.125 | 4 (≈ 3.38 µM) | 0.25 (≈ 0.211 µM) | ≤ 0.125 | – | 2 (≈ 1.69 µM) | 1 (≈ 0.845 µM) | 4 (≈ 3.38 µM) | 4 (≈ 3.38 µM) | – | – | –
9 | CC[C@H]1OC(=O)[C@H](C)[C@@H](O[C@H]2C[C@@](C)(OC)[C@@H](OCCCC(=O)NCCOCCOCCNc3cc4c(=O)c(C(=O)O)cn(C5CC5)c4cc3Cl)[C@H](C)O2)[C@H](C)[C@@H](O[C@@H]2O[C@H](C)C[C@H](N(C)C)[C@H]2O)[C@](C)(O)C[C@@H](C)CN(C)[C@H](C)[C@@H](O)[C@]1(C)O | ≥ 64 | 16 (≈ 13 µM) | 64 (≈ 52.2 µM) | 64 (≈ 52.2 µM) | 8 (≈ 6.52 µM) | ≤ 0.125 | 64 (≈ 52.2 µM) | 0.25 (≈ 0.204 µM) | 0.25 (≈ 0.204 µM) | 0.5 (≈ 0.408 µM) | 4 (≈ 3.26 µM) | 1 (≈ 0.815 µM) | 8 (≈ 6.52 µM) | 2 (≈ 1.63 µM) | – | – | –
10 | CC[C@H]1OC(=O)[C@H](C)[C@@H](O[C@H]2C[C@@](C)(OC)[C@@H](O)[C@H](C)O2)[C@H](C)[C@@H](O[C@@H]2O[C@H](C)C[C@H](N(C)C)[C@H]2O)[C@](C)(O)C[C@@H](C)CN(C)[C@H](C)[C@@H](O)[C@]1(C)O [AZITHROMYCIN] | ≥ 64 | 1 (≈ 1.34 µM) | > 64 | > 64 | > 64 | ≤ 0.125 | > 64 | 4 (≈ 5.34 µM) | ≤ 0.125 | 8 (≈ 10.7 µM) | > 64 | 1 (≈ 1.34 µM) | 1 (≈ 1.34 µM) | 0.25 (≈ 0.334 µM) | – | – | –
